The values that follow come from ChEMBL document CHEMBL3244050, “Synthesis and biological activity of beta-endorphin and analogues. Additional evidence for multiple opiate receptors” (J Med Chem, 1978).

The nature of series [1]: Retardation factor of the compound using 1-butanol-pyridine-acetic acid-water at ratio of 6.0:6.0:1.2:4.8 as solvent system by thin layer chromatography. The format is physicochemical. Particulars: buffer.
Series [2] in a line: Retardation factor of the compound using 1-butanol-acetic acid-water at ratio of 4:3:3 as solvent system by thin layer chromatography. Particulars: buffer. In kind it is physicochemical.
The nature of series [3]: Retardation factor of the compound measured at 400 V for 4 hrs by paper electrophoresis. In kind it is physicochemical.
Series [4] is described as follows: Retardation factor of the compound using 1-butanol-pyridine-0.6 M ammonium acetate in 0.1% aqueous acetic acid at ratio of 5:3:11 (v/v) as solvent system by partition chromatography. The format is physicochemical. Particulars: buffer.
The species entered for series [5] is Cavia porcellus. Kind of series: Modulation of opioid receptor in guinea pig ileum assessed as inhibition of electrically evoked contractions. In kind it is tissue-based. The method, boiled down:
(§1)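 Guinea pig ileum, electrically stimulated; depression of contractions measured. Each tissue received increasing concentrations of only one compound, to avoid tachyphylaxis seen with repeat doses given 30 min apart. ID50 taken from log-probit plots of five increasing concentrations, each the mean from six tissues. The relative value is expressed against natural sheep beta-endorphin.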

Series [6] addresses T1, Opioid receptor (Rattus norvegicus) (UniProt P33533+P34975+P33535). As to the kind of experiment: Modulation of opioid receptor in rat vas deferens assessed as inhibition of electrically evoked contractions relative to natural sheep beta-endorphin. In kind it is tissue-based. Further details: scale not given: the % may be the effect or the level left. The method, boiled down:
(§2)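 Rat vas deferens, electrically stimulated; depression of contractions recorded over five increasing concentrations. Each concentration is the mean from six different tissues. ID50 derived from log-probit plots. The relative value and ratio are expressed against natural sheep beta-endorphin.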

Series [7] has as its target T1, Opioid receptor (Rattus norvegicus). As to the kind of experiment: Displacement of [3H]naloxone from opioid receptor in rat brain after 30 mins. The format is tissue-based. The method, boiled down:
(§3)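 Rat brain homogenate (2-mL aliquots, ca. 1 mg wet weight) incubated with […] [3H]naloxone (25 Ci/mmol) for 30 min at 25 °C, with test peptides at three to five concentrations. Each concentration run as three separate sets of duplicates. ID50 taken from log-probit plots. The relative value is expressed against natural sheep beta-endorphin.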

For series [8] the target is unchanged. As to the kind of experiment: Modulation of opioid receptor in rat vas deferens assessed as inhibition of electrically evoked contractions. The format is tissue-based. A digest of the protocol: as §2
Series [9] shares this target. As to the kind of experiment: Displacement of [3H]naloxone from opioid receptor in rat brain after 30 mins relative to natural sheep beta-endorphin. The format is tissue-based. A digest of the protocol: as §3
Series [10] is filed under the species Cavia porcellus. Kind of series: Modulation of opioid receptor in guinea pig ileum assessed as inhibition of electrically evoked contractions relative to natural sheep beta-endorphin. In kind it is tissue-based. Further details: scale not given: the % may be the effect or the level left. The method, boiled down: as §1

Consider BETA-ENDORPHIN [listing 1 of 2 here], for which the Rf is given as 0.45 in series [1], 0.077 in series [2], 0.47 in [3] and 0.2 in series [4].

Take BETA-ENDORPHIN [listing 2 of 2 here]: the ID50 in the series filed under Cavia porcellus [5] is 27 nM; in series [7], 10 nM; in series [8], 130 nM. Further, the Activity (in series [6]; in [9]; in the series filed under Cavia porcellus [10]) was 100% each time.

For `CC[C@H](C)[C@H](NC(=O)[C@H](C)NC(=O)[C@H](CC(N)=O)NC(=O)[C@H](CCCCN)NC(=O)[C@H](Cc1ccccc1)NC(=O)[C@H](CC(C)C)NC(=O)[C@@H](NC(=O)[C@@H](NC(=O)[C@H](CC(C)C)NC(=O)[C@@H]1CCCN1C(=O)[C@@H](NC(=O)[C@H](CCC(N)=O)NC(=O)[C@H](CO)NC(=O)[C@H](CCCCN)NC(=O)[C@H](CCC(=O)O)NC(=O)[C@H](CO)NC(=O)[C@@H](NC(=O)[C@H](CC[S+](C)[O-])NC(=O)[C@H](Cc1ccccc1)N(C)C(=O)CNC(=O)[C@@H](C)NC(=O)[C@@H](N)Cc1ccc(O)cc1)[C@@H](C)O)[C@@H](C)O)C(C)C)[C@@H](C)O)C(=O)N[C@H](C(=O)N[C@@H](CCCCN)C(=O)N[C@@H](CC(N)=O)C(=O)N[C@@H](C)C(=O)N[C@@H](Cc1ccc(O)cc1)C(=O)N[C@@H](CCCCN)C(=O)N[C@@H](CCCCN)C(=O)NCC(=O)N[C@@H](CCC(=O)O)C(=O)O)[C@@H](C)CC` (some centres undefined), the Rf came out at 0.42 in [1], 0.061 in [2], 0.47 in [3] and 0.21 in series [4].
